Measurements taken from ChEMBL document CHEMBL1139340, “Synthesis, radiosynthesis, and biological evaluation of carbon-11 and fluorine-18 labeled reboxetine analogues: potential positron emission tomography radioligands for in vivo imaging of the norepinephrine transporter” (J Med Chem, 2009).

Legend:
[1] = molecular target: Sodium-dependent dopamine transporter (Homo sapiens, UniProt Q01959); assay: Displacement of [125I]RTI-55 from human DAT receptor expressed in canine kidney cells; type: cell-based
Sequence of Sodium-dependent dopamine transporter (Q01959 whole entry): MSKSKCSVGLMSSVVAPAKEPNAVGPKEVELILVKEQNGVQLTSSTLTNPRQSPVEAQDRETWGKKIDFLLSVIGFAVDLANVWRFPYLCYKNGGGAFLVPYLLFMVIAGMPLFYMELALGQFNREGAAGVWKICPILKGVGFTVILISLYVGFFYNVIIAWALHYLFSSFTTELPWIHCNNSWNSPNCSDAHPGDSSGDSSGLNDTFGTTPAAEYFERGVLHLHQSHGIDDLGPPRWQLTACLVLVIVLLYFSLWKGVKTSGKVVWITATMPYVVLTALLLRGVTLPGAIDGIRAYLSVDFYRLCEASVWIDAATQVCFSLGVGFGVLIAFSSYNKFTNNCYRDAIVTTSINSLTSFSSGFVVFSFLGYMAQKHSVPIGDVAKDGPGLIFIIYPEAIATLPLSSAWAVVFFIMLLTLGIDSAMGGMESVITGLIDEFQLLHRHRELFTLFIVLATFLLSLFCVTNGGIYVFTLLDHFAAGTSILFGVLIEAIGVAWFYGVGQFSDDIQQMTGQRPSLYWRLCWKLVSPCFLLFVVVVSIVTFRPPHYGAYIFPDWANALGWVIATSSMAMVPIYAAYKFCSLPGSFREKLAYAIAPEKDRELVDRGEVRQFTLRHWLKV
Summary of the method: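 Competition binding against [¹²⁵I]RTI-55 in canine kidney cells stably transfected with human DAT. Ki in nM, geometric mean ± SD of at least three separate experiments, each run in triplicate.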

[2] = Lipophilicity, log P at pH 7.4; type: physicochemical; conditions: buffer
Summary of the method: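 Radiotracer (~5–10 μCi) in 2 mL 1-octanol plus 2 mL 0.02 M sodium phosphate buffer, pH 7.4. Vortexed 10 min at room temperature, centrifuged 5 min. 0.5 mL of each layer gamma-counted and decay corrected. log P = log(octanol counts/buffer counts), done three times and averaged.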

[3] = molecular target: Sodium-dependent noradrenaline transporter (Homo sapiens, UniProt P23975); assay: Displacement of [3H]nisoxetine from human NET receptor expressed in HEK293 cells; type: cell-based
Sequence of Sodium-dependent noradrenaline transporter (P23975 whole entry): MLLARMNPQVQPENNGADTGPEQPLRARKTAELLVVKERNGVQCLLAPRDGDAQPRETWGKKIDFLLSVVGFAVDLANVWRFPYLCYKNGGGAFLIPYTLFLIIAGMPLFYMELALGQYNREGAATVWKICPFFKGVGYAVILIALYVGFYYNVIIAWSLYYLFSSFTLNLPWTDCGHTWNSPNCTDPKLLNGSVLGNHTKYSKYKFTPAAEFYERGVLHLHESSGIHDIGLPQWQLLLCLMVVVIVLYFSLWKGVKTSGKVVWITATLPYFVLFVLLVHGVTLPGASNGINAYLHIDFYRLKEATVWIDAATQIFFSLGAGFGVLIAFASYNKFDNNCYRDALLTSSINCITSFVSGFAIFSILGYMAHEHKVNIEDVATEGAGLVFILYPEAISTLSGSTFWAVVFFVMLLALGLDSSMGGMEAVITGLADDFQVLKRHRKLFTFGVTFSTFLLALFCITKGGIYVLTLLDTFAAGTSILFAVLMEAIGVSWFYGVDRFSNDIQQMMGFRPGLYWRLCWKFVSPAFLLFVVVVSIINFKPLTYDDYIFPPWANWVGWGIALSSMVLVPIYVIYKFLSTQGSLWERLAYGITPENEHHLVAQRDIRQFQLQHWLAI

[4] = organism: Homo sapiens; assay: Selectivity for human NET over human SERT
Summary of the method: (§1)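 Competition binding in stably transfected cells expressing human transporters: NET vs [3H]nisoxetine and SERT vs [3H]citalopram in HEK-293 cells; DAT vs [125I]RTI-55 in canine kidney cells. Ki as geometric mean of at least three experiments in triplicate; selectivity as ratio of SERT or DAT Ki to NET Ki.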

[5] = molecular target: Sodium-dependent serotonin transporter (Homo sapiens, UniProt P31645); assay: Displacement of [3H]citalopram from human SERT receptor expressed in HEK293 cells; type: cell-based
Sequence of Sodium-dependent serotonin transporter (P31645 whole entry): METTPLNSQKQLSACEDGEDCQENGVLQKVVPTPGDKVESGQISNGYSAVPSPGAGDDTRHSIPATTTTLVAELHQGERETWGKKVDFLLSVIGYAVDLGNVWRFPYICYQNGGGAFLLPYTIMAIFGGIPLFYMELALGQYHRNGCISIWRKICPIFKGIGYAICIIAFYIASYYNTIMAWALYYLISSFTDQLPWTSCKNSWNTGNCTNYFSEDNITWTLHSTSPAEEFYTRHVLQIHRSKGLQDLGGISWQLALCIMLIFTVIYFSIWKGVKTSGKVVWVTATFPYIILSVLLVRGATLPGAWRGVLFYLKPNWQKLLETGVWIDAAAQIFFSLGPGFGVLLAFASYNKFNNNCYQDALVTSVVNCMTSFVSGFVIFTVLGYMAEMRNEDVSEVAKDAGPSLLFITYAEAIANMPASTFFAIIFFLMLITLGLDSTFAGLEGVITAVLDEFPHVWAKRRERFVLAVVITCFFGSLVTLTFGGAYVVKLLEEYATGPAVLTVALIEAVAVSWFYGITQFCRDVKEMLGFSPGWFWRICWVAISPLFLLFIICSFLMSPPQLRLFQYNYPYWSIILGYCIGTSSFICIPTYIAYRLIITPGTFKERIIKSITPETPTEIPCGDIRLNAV
Summary of the method: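 Competition binding against [³H]citalopram in HEK-293 cells stably transfected with human SERT. Ki in nM, geometric mean ± SD of at least three separate experiments, each run in triplicate.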

[6] = organism: Homo sapiens; assay: Selectivity for human NET over human DAT; summary of the method: as §1

Row | SMILES | Ki [1] | logD [2] | Ki [3] | Ratio Ki [4] | Ki [5] | Ratio Ki [6]
1 | Cc1ccccc1S[C@@H](c1ccccc1)[C@@H]1CNCCO1 | 275 nM | 2.47 | 0.3 nM | 49 | 14.8 nM | 917
2 | FCCCc1ccccc1O[C@@H](c1ccccc1)[C@@H]1CNCCO1 | > 6000 nM | 2.29 | 3.68 nM | 126 | 463 nM | > 2000
